The text below walks through data of publication PMC9037808 (RSC Advances, 2021).

Where two headings read alike, the source gives them in different places.

What all share (type): cell-based
The test system of experiment [1] is HeLa. The experiment is described as follows: MTT cytotoxicity assay, HeLa. The conditions noted are these: read-out: IC50, HeLa. Put shortly: (§1)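 Cells were grown at 37 °C in 5% CO2: HeLa and NRK-52E in DMEM, NCI-H520 in RPMI, each with 10% heat-inactivated FBS plus penicillin/streptomycin/amphotericin B. They were seeded at 10^4 cells/well in triplicate and left 24 h. Test compound (5–300 μM) was added for 24 h, then removed with a PBS wash. MTT was added for 3 h, formazan dissolved in DMSO, and A570 read. IC50 came from nonlinear regression of survival curves, shown as mean ± SE of triplicate independent analyses.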
(In general: Tetrazolium dyes change colour on reduction, which living cells bring about.)

Experiment [2] has as its system NCI-H520. The experiment is described as follows: MTT cytotoxicity assay, NCI-H520. The conditions noted are these: read-out: IC50, NCI-H520. In a few lines: as §1
For a further experiment, the system named is NRK-52E. Briefly: MTT cytotoxicity assay, NRK-52E. The note with it: read-out: IC50, NRK-52E, 24 h treatment, normal rat kidney epithelial cell line. In a few lines: as §1
In experiment [3] the test system is HeLa. The experiment is described as follows: Apoptosis, Muse Annexin V & Dead cell kit, HeLa. The note with it: IC50 dose (12.59 μM 4a, 11.26 μM 7b), 24 h; untreated 8.05%.
Experiment [4] deals with NCI-H520. Briefly: Apoptosis, Muse Annexin V & Dead cell kit, NCI-H520. The note with it: IC50 dose; untreated 7.15%.
The mark [5] stands for this setting: MTT, 24 h treatment, mean of three independent experiments.

Regarding `CCn1c2ccccc2c2cc(C3CC(c4cc5cccc(OC)c5oc4=O)=NN3C(N)=O)ccc21` (stereo not drawn) [Compound 4b, 5-(9-Ethyl-9H-carbazol-3-yl)-3-(8-methoxy-2-oxo-2H-chromen-3-yl)-4,5-dihydro-1H-pyrazole-1-carboxamide], the IC50 (as a rule, the concentration at which inhibition is half-maximal) was 29.8 ± 1.85 µM with HeLa [1] (Homo sapiens, HeLa, 24 h) and 22.5 ± 2.15 µM in the experiment on NCI-H520 [2] (Homo sapiens, NCI-H520, 24 h).

For `CCn1c2ccccc2c2cc(C3CC(c4cc5c(ccc6ccccc65)oc4=O)=NN3C(C)=O)ccc21` (stereo not drawn) [Compound 8c, 2-(1-Acetyl-5-(9-ethyl-9H-carbazol-3-yl)-4,5-dihydro-1H-pyrazol-3-yl)-3H-benzo[f]chromen-3-one], the IC50 is 55.9 ± 1.3 µM with HeLa [1] (Homo sapiens, HeLa, 24 h) and 77.61 ± 0.34 µM in the experiment on NCI-H520 [2] (Homo sapiens, NCI-H520, 24 h).

For `CCn1c2ccccc2c2cc(C3CC(c4cc5c(ccc6ccccc65)oc4=O)=NN3c3ccc(C)cc3)ccc21` (stereo not drawn) [Compound 6c, 2-(5-(9-Ethyl-9H-carbazol-3-yl)-1-(p-tolyl)-4,5-dihydro-1H-pyrazol-3-yl)-3H-benzo[f] chromen-3-one], the IC50 with HeLa [1] (Homo sapiens, HeLa, 24 h) is 57.5 ± 1.32 µM; with NCI-H520 [2] (Homo sapiens, NCI-H520, 24 h), 61.7 ± 1.48 µM.

Consider `N.N.[Cl][Pt][Cl]` [Cis-platin, reference compound], for which the IC50 was determined as 7.75 ± 0.42 µM with HeLa [1] (setting [5]), 10.4 ± 1.35 µM in the experiment with NCI-H520 [2] (setting [5]) and 12.9 ± 0.4 µM in the experiment with NRK-52E.

Regarding `CCn1c2ccccc2c2cc(/C=C/C(=O)c3cc4cccc(OC)c4oc3=O)ccc21` [Compound 3b, (E)-3-(3-(9-Ethyl-9H-carbazol-3-yl)acryloyl)-8-methoxy-2H-chromen-2-one], the IC50 in the experiment on HeLa [1] (Homo sapiens, HeLa, 24 h) stood at 119 ± 6.88 µM; in the experiment with NCI-H520 [2] (Homo sapiens, NCI-H520, 24 h), 103 ± 4.78 µM.

`O=c1[nH]cc(F)c(=O)[nH]1` [5-Fluorouracil, reference compound]: the IC50 in the experiment with HeLa [1] (Homo sapiens, HeLa, 24 h) worked out at 55.7 ± 2.1 µM; in the experiment with NCI-H520 [2] (Homo sapiens, NCI-H520, 24 h), 8.36 ± 0.45 µM.

Take `CCn1c2ccccc2c2cc(C3CC(c4cc5cccc(OC)c5oc4=O)=NN3c3ccccc3)ccc21` (stereo not drawn) [Compound 5b, 3-(5-(9-Ethyl-9H-carbazol-3-yl)-1-phenyl-4,5-dihydro-1H-pyrazol-3-yl)-8-methoxy-2H-chromen-2-one]: the concentration for half-maximal inhibition (IC50) with HeLa [1] (Homo sapiens, HeLa, 24 h) came out at 39 ± 0.46 µM; in the experiment on NCI-H520 [2] (Homo sapiens, NCI-H520, 24 h), 62.7 ± 1.63 µM.

Take `CCn1c2ccccc2c2cc(C3CC(c4cc5cccc(OC)c5oc4=O)=NN3c3cccc(Cl)c3)ccc21` (stereo not drawn) [Compound 7b, 3-(1-(3-Chlorophenyl)-5-(9-ethyl-9H-carbazol-3-yl)-4,5-dihydro-1H-pyrazol-3-yl)-8-methoxy-2H-chromen-2-one]: the IC50 with HeLa [1] (Homo sapiens, HeLa, 24 h) was 11.4 ± 0.24 µM; with NCI-H520 [2] (Homo sapiens, NCI-H520, 24 h), 9.13 ± 0.08 µM. For the same molecule, the “apoptotic cells, HeLa” value in the experiment on HeLa [3] is given as 24%. Besides, the “apoptotic cell death, NCI-H520” value with NCI-H520 [4] worked out at 16.10%.

On to `CCn1c2ccccc2c2cc(C3CC(c4cc5ccccc5oc4=O)=NN3c3cccc(Cl)c3)ccc21` (stereo not drawn) [Compound 7a, 3-(1-(3-Chlorophenyl)-5-(9-ethyl-9H-carbazol-3-yl)-4,5-dihydro-1H-pyrazol-3-yl)-2H-chromen-2-one], for which the IC50 is 33.4 ± 0.64 µM in the experiment with HeLa [1] (Homo sapiens, HeLa, 24 h) and 14.3 ± 0.21 µM in the experiment with NCI-H520 [2] (Homo sapiens, NCI-H520, 24 h).

Regarding `CCn1c2ccccc2c2cc(C3CC(c4cc5cccc(OC)c5oc4=O)=NN3C(C)=O)ccc21` (stereo not drawn) [Compound 8b, 3-(1-Acetyl-5-(9-ethyl-9H-carbazol-3-yl)-4,5-dihydro-1H-pyrazol-3-yl)-8-methoxy-2H-chromen-2-one], the IC50 came to 76.8 ± 1.45 µM in the experiment with HeLa [1] (Homo sapiens, HeLa, 24 h) and 54.7 ± 0.65 µM in the experiment on NCI-H520 [2] (Homo sapiens, NCI-H520, 24 h).

With `CCn1c2ccccc2c2cc(C3CC(c4cc5ccccc5oc4=O)=NN3C(C)=O)ccc21` (stereo not drawn) [Compound 8a, 3-(1-Acetyl-5-(9-ethyl-9H-carbazol-3-yl)-4,5-dihydro-1H-pyrazol-3-yl)-2H-chromen-2-one], the IC50 is 43.2 ± 0.52 µM in the experiment with HeLa [1] (Homo sapiens, HeLa, 24 h) and 62.5 ± 1.95 µM in the experiment with NCI-H520 [2] (Homo sapiens, NCI-H520, 24 h).

`CCn1c2ccccc2c2cc(/C=C/C(=O)c3cc4c(ccc5ccccc54)oc3=O)ccc21` [Compound 3c, (E)-2-(3-(9-Ethyl-9H-carbazol-3-yl)acryloyl)-3H-benzo[f]chromen-3-one]: the IC50 in the experiment on HeLa [1] (Homo sapiens, HeLa, 24 h) is 142 ± 7.77 µM; in the experiment on NCI-H520 [2] (Homo sapiens, NCI-H520, 24 h), 133 ± 4.75 µM.

Regarding `CCn1c2ccccc2c2cc(C3CC(c4cc5c(ccc6ccccc65)oc4=O)=NN3c3ccccc3)ccc21` (stereo not drawn) [Compound 5c, 2-(5-(9-Ethyl-9H-carbazol-3-yl)-1-phenyl-4,5-dihydro-1H-pyrazol-3-yl)-3H-benzo[f] chromen-3-one], the IC50 in the experiment with HeLa [1] (Homo sapiens, HeLa, 24 h) was 55 ± 0.96 µM; with NCI-H520 [2] (Homo sapiens, NCI-H520, 24 h), 83.6 ± 1.2 µM.

As for `CCn1c2ccccc2c2cc(/C=C/C(=O)c3cc4ccccc4oc3=O)ccc21` [Compound 3a, (E)-3-(3-(9-Ethyl-9H-carbazol-3-yl)acryloyl)-2H-chromen-2-one], the half-inhibitory concentration (IC50) was determined as 132 ± 5.16 µM in the experiment with HeLa [1] (Homo sapiens, HeLa, 24 h) and 120 ± 3.78 µM in the experiment with NCI-H520 [2] (Homo sapiens, NCI-H520, 24 h).

Consider `CCn1c2ccccc2c2cc(C3CC(c4cc5ccccc5oc4=O)=NN3c3ccccc3)ccc21` (stereo not drawn) [Compound 5a, 3-(5-(9-Ethyl-9H-carbazol-3-yl)-1-phenyl-4,5-dihydro-1H-pyrazol-3-yl)-2H-chromen-2-one], for which the IC50 in the experiment with HeLa [1] (Homo sapiens, HeLa, 24 h) turned out to be 92.5 ± 4.25 µM; in the experiment on NCI-H520 [2] (Homo sapiens, NCI-H520, 24 h), 81.2 ± 1.46 µM.

Take `CCn1c2ccccc2c2cc(C3CC(c4cc5cccc(OC)c5oc4=O)=NN3c3ccc(C)cc3)ccc21` (stereo not drawn) [Compound 6b, 3-(5-(9-Ethyl-9H-carbazol-3-yl)-1-(p-tolyl)-4,5-dihydro-1H-pyrazol-3-yl)-8-methoxy-2H-chromen-2-one]: the IC50 with HeLa [1] (Homo sapiens, HeLa, 24 h) was 30.8 ± 0.5 µM; in the experiment with NCI-H520 [2] (Homo sapiens, NCI-H520, 24 h), 30 ± 0.33 µM.

As for `CCn1c2ccccc2c2cc(C3CC(c4cc5ccccc5oc4=O)=NN3c3ccc(C)cc3)ccc21` (stereo not drawn) [Compound 6a, 3-(5-(9-Ethyl-9H-carbazol-3-yl)-1-(p-tolyl)-4,5-dihydro-1H-pyrazol-3-yl)-2H-chromen-2-one], the IC50 in the experiment on HeLa [1] (Homo sapiens, HeLa, 24 h) turned out to be 67 ± 1.87 µM; with NCI-H520 [2] (Homo sapiens, NCI-H520, 24 h) it was 38.3 ± 0.78 µM.

`CCn1c2ccccc2c2cc(C3CC(c4cc5ccccc5oc4=O)=NN3C(N)=O)ccc21` (stereo not drawn) [Compound 4a, 5-(9-Ethyl-9H-carbazol-3-yl)-3-(2-oxo-2H-chromen-3-yl)-4,5-dihydro-1H-pyrazole-1-carboxamide]: the IC50 was 12.59 ± 0.1 µM in the experiment on HeLa [1] (Homo sapiens, HeLa, 24 h) and 11.3 ± 0.45 µM in the experiment on NCI-H520 [2] (Homo sapiens, NCI-H520, 24 h). In addition, in the experiment on HeLa [3], the “apoptotic cells, HeLa” value is 25.5%. Moreover, the “apoptotic cell death, NCI-H520” value in the experiment with NCI-H520 [4] amounted to 18%.

In the case of `CCn1c2ccccc2c2cc(C3CC(c4cc5c(ccc6ccccc65)oc4=O)=NN3c3cccc(Cl)c3)ccc21` (stereo not drawn) [Compound 7c, 2-(1-(3-Chlorophenyl)-5-(9-ethyl-9H-carbazol-3-yl)-4,5-dihydro-1H-pyrazol-3-yl)-3H-benzo[f]chromen-3-one], the IC50 was 29 ± 0.84 µM in the experiment with HeLa [1] (Homo sapiens, HeLa, 24 h) and 20.8 ± 0.27 µM in the experiment with NCI-H520 [2] (Homo sapiens, NCI-H520, 24 h).

Consider `CCn1c2ccccc2c2cc(C3CC(c4cc5c(ccc6ccccc65)oc4=O)=NN3C(N)=O)ccc21` (stereo not drawn) [Compound 4c, 5-(9-Ethyl-9H-carbazol-3-yl)-3-(3-oxo-3H-benzo[f]chromen-2-yl)-4,5-dihydro-1H-pyrazole-1-carboxamide], for which the IC50 in the experiment on HeLa [1] (Homo sapiens, HeLa, 24 h) is 43.5 ± 1.02 µM; with NCI-H520 [2] (Homo sapiens, NCI-H520, 24 h), 55.6 ± 1.93 µM.
